Reference: ChEMBL document CHEMBL1833940, “Discovery of 3-(2,6-dichloro-3,5-dimethoxy-phenyl)-1-{6-[4-(4-ethyl-piperazin-1-yl)-phenylamino]-pyrimidin-4-yl}-1-methyl-urea (NVP-BGJ398), a potent and selective inhibitor of the fibroblast growth factor receptor family of receptor tyrosine kinase” (J Med Chem, 2011)
Activity calls are given as the source filed them. The calls are words filed in the database; no cut-off is given here.

Key:
[1] = tested on: SW780; assay: Antiproliferative activity against human SW780 cells overexpressing wild type FGFR3 after 72 hrs; type: functional, cell-based; conditions: SW780, 72 h
In short: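 Bladder cancer lines from ATCC or DSMZ were seeded in 96-well plates (RT4, RT112 at 8500 cells/well; others at 5000 cells/well) in growth medium. Compound dilutions or DMSO were added 24 h later and incubated 72 h. Cells were fixed with glutaraldehyde, stained with 0.05% methylene blue and eluted with 3% HCl, then OD650 nm was read.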

[2] = molecular target: Tyrosine-protein kinase receptor UFO (Homo sapiens, UniProt P30530); assay: Inhibition of recombinant AXL
In short: (§1)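 Purified recombinant kinases under optimized conditions, with peptide substrates and ATP at each kinase's Km. Phosphorylation was read out by microfluidic mobility shift, and IC50 values were obtained.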

[3] = molecular target: Phosphatidylinositol 3-kinase catalytic subunit type 3 (Homo sapiens, UniProt Q8NEB9); assay: Inhibition of recombinant VPS34 by luminescent kinase assay
[4] = Tmax in plasma of RT112/luc1 cells implanted athymic nude mouse at 20 mg/kg, po by LC/MS/MS analysis; type: ADME, organism-based; design: dose 20 mg/kg, route oral
In short: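 Female athymic nude mice carrying subcutaneous RT112/luc1 tumors (ca. 300–400 mm3). Dosing was 5 mg/kg iv by tail vein in NMP/PEG200 (1:9) or 20 mg/kg by oral gavage as a suspension in PEG300/D5W (2:1). Groups (n = 4) were sacrificed from 0.083 to 24 h. Plasma and tumor were measured by LC-MS/MS (LOQ 5 ng/mL, 10 ng/g). Noncompartmental analysis used the linear trapezoidal AUC; F was calculated from dose-normalized AUC.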

[5] = molecular target: Tyrosine-protein kinase Yes (Homo sapiens, UniProt P07947); assay: Inhibition of recombinant YES kinase
In short: (§2)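 Purified recombinant kinases under optimized conditions with peptide substrates. ATP was set at each kinase's Km. Phosphorylation was read by microfluidic mobility-shift separation of substrate and product; IC50 determined.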

[6] = tested on: Tumour; assay: Cmax in tumor of RT112/luc1 cells implanted athymic nude mouse at 20 mg/kg, po by LC/MS/MS analysis; type: ADME, organism-based, Neoplasm; design: dose 20 mg/kg, route oral; conditions: in vivo
In short: (§3)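 Female athymic nude mice carried subcutaneous RT112/luc1 tumors (5×10^6 cells, 50% Matrigel; about 300–400 mm3). Dosing was either 5 mg/kg iv by tail vein in NMP/PEG200 (1:9) or 20 mg/kg oral suspension in PEG300/D5W (2:1). Groups of mice (n = 4) were sacrificed at 0.083–24 h. Plasma and tumor levels were measured by LC-MS/MS (LOQ 5 ng/mL, 10 ng/g).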

[7] = tested on: Mus musculus; assay: Antiangiogenic activity in FVB mouse agar chamber model assessed as inhibition of VEGF-induced angiogenesis at 10 to 50 mg/kg, po administered for 4 days; type: functional, organism-based
In short: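 Female FVB mice implanted subcutaneously with perfluoroalkoxy-Teflon chambers holding 0.8% agar with 20 U/mL heparin, with or without dog VEGF 2 μg/mL or bFGF 0.3 μg/mL. Oral dosing at 10, 30, 50 mg/kg/day in 10% NMP/PEG300 (5 mL/kg), started before implantation and continued 3 days. Capsules were removed 24 h after the last dose. Readout was capsule weight and Tie-2 by ELISA, as % inhibition against vehicle and no-growth-factor background.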

[8] = molecular target: Mitogen-activated protein kinase kinase kinase 8 (Homo sapiens, UniProt P41279); assay: Inhibition of recombinant COT; in short: as §1
[9] = Half life in tumor of RT112/luc1 cells implanted in athymic nude mouse at 5 mg/kg, iv by LC/MS/MS analysis; type: ADME, organism-based, Neoplasm; design: dose 5 mg/kg, route intravenous; in short: as §3
[10] = molecular target: Aurora kinase A (Homo sapiens, UniProt O14965); assay: Inhibition of recombinant Aurora A; in short: as §1
[11] = molecular target: Hepatocyte growth factor receptor (Homo sapiens, UniProt P08581); assay: Inhibition of recombinant MET
In short: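 Purified recombinant kinases were tested under optimized conditions with peptide substrates. ATP was set at each kinase's Km. Phosphorylation was read out by microfluidic mobility shift, and IC50 values were determined.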

[12] = molecular target: MAP kinase-activated protein kinase 5 (Homo sapiens, UniProt Q8IW41); assay: Inhibition of recombinant MK5; in short: as §2
[13] = molecular target: Rho-associated protein kinase 2 (Homo sapiens, UniProt O75116); assay: Inhibition of recombinant ROCK2; in short: as §2
[14] = tested on: Mus musculus; assay: Toxicity in athymic nude mouse xenografted with human RT112 cells assessed as weight loss at 10 mg/kg, po administered for 12 days; type: organism-based, RT-112; design: dose 10 mg/kg, route oral; conditions: in vivo, 288 h
In short: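 Female athymic nude mice carried orthotopic RT112/luc1 bladder tumors. Starting 14 days after inoculation, they were dosed orally at 0, 10 or 30 mg/kg/qd for 12 days as a suspension in PEG300/D5W (2:1). Body weight was recorded during treatment. Data are means ± SEM; ANOVA with Dunnett's test versus vehicle.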

[15] = tested on: Rattus norvegicus; assay: Toxicity in nude Rowett rat xenografted with human RT112 cells assessed as morbidity at 5 mg/kg, po qd administered for 20 days; type: organism-based, RT-112; design: dose 5 mg/kg, route oral; conditions: in vivo, 480 h
In short: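 Female nude Rowett rats carried subcutaneous RT112 tumors (1 × 10^6 cells in Matrigel), starting at about 100 mm3. The monophosphate salt was gavaged daily for 20 days at 5, 10 or 15 mg/kg (free base) in acetate buffer pH 4.6/PEG300 (1:1), n = 8. Body weight and morbidity were monitored; ANOVA with Dunnett's test.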

[16] = tested on: Rattus norvegicus; assay: Inhibition of FGFR autophosphorylation in RT112 tumor bearing nude rowett rat assessed as decrease in pMAPK concentration at 4.25 to 8.51 mg/kg, po administered as a single dose after 24 hrs by Western blot analysis; type: functional, organism-based
In short: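 RT112 subcutaneous xenografts in female nude Rowett rats (n = 4). Single oral gavage of the monophosphate salt at 4.25 or 8.51 mg/kg (free base equivalents) in acetic acid–acetate buffer pH 4.6/PEG300 (1:1). Tumors were collected at time points up to 24 h, frozen, homogenized and lysed. Western blots probed pFRS2(Tyr196) and pMAPK, with total FRS2, total MAPK or β-tubulin as loading controls.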

[17] = tested on: RT-112; assay: Antitumor activity against human RT112 cells xenografted in athymic nude mouse assessed as tumor stasis at 30 mg/kg, po administered for 12 days; type: functional, organism-based; design: dose 30 mg/kg
In short: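 Female HsdNpa:Athymic Nude-nu mice received RT112/luc1 cells (luciferase retroviral line; about 1–2×10^5 cells) into the bladder lumen. Oral treatment started 14 days after inoculation: suspension in PEG300/D5W (2:1) at 10 or 30 mg/kg/qd for 12 days. Tumor burden was measured by IVIS bioluminescence 10 min after iv D-luciferin. T/C was computed from change in light emission; ANOVA with Dunnett's test.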

[18] = tested on: Tumour; assay: Drug uptake in tumor of nude rowett rat bearing human RT112 cells at 4.25 mg/kg, po administered as a single dose after 16 hrs by LC-MS/MS analysis; type: ADME, organism-based, Neoplasm, RT-112; design: dose 4.25 mg/kg, route oral; conditions: in vivo
In short: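 Nude Rowett rats bearing subcutaneous RT112 tumors (n = 4) received a single gavage of monophosphate salt at 4.25 or 8.51 mg/kg free base in acetate buffer pH 4.6/PEG300. Tumors were collected at intervals after dosing, frozen and homogenized in an equal volume of ice-cold PBS. Compound levels were measured by LC-MS/MS (LOQ 3 ng/mL).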

Phosphatidylinositol 3-kinase catalytic subunit type 3, sequence (Q8NEB9 whole entry): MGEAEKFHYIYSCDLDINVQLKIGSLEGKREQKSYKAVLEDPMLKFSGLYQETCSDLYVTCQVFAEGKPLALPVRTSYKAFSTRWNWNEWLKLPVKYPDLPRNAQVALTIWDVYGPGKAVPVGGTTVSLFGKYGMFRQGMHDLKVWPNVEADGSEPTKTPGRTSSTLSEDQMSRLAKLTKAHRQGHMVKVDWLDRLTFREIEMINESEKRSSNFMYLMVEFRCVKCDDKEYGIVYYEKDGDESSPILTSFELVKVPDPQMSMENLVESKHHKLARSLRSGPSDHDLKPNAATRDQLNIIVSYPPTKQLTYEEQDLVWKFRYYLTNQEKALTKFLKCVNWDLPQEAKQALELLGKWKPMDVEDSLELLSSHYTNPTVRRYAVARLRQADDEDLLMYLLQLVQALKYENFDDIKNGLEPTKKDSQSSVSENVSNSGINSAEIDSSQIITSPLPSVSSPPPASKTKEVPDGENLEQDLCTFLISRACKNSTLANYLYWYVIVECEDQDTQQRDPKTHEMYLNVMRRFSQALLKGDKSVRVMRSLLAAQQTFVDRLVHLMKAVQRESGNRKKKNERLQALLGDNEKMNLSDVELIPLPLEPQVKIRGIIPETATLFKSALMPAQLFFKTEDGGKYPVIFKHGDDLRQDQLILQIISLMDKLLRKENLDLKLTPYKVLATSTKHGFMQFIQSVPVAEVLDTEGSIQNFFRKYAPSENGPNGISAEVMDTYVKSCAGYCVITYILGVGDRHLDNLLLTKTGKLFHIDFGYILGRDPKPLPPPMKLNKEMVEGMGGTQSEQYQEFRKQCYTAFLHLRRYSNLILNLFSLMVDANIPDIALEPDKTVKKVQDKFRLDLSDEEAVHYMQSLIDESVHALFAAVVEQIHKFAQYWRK
MAP kinase-activated protein kinase 5, sequence (Q8IW41 whole entry): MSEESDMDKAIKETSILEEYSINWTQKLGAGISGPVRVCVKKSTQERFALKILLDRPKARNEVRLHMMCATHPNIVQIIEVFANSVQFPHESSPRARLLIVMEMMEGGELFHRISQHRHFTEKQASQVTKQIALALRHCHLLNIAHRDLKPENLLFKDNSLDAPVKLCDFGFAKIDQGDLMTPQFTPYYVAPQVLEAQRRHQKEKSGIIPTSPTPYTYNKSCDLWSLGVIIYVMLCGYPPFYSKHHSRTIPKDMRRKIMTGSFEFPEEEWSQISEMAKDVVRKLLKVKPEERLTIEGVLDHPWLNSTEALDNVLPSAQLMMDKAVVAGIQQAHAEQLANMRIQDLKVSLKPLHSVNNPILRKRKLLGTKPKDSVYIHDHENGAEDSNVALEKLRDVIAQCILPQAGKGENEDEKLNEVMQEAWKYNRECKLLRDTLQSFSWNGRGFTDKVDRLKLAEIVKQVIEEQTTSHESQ
Mitogen-activated protein kinase kinase kinase 8, sequence (P41279 whole entry): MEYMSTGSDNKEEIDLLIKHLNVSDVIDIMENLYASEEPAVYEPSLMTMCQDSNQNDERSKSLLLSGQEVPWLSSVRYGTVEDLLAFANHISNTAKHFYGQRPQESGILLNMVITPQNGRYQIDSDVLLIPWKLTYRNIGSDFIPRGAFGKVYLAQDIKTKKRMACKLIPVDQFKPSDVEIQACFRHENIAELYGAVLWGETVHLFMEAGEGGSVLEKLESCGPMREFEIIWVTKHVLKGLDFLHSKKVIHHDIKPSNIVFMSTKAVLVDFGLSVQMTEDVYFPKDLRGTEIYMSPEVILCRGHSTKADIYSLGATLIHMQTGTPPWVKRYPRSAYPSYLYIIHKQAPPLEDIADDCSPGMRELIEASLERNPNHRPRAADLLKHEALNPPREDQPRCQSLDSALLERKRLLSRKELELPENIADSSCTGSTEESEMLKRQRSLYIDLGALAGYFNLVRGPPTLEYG
Rho-associated protein kinase 2, sequence (O75116 whole entry): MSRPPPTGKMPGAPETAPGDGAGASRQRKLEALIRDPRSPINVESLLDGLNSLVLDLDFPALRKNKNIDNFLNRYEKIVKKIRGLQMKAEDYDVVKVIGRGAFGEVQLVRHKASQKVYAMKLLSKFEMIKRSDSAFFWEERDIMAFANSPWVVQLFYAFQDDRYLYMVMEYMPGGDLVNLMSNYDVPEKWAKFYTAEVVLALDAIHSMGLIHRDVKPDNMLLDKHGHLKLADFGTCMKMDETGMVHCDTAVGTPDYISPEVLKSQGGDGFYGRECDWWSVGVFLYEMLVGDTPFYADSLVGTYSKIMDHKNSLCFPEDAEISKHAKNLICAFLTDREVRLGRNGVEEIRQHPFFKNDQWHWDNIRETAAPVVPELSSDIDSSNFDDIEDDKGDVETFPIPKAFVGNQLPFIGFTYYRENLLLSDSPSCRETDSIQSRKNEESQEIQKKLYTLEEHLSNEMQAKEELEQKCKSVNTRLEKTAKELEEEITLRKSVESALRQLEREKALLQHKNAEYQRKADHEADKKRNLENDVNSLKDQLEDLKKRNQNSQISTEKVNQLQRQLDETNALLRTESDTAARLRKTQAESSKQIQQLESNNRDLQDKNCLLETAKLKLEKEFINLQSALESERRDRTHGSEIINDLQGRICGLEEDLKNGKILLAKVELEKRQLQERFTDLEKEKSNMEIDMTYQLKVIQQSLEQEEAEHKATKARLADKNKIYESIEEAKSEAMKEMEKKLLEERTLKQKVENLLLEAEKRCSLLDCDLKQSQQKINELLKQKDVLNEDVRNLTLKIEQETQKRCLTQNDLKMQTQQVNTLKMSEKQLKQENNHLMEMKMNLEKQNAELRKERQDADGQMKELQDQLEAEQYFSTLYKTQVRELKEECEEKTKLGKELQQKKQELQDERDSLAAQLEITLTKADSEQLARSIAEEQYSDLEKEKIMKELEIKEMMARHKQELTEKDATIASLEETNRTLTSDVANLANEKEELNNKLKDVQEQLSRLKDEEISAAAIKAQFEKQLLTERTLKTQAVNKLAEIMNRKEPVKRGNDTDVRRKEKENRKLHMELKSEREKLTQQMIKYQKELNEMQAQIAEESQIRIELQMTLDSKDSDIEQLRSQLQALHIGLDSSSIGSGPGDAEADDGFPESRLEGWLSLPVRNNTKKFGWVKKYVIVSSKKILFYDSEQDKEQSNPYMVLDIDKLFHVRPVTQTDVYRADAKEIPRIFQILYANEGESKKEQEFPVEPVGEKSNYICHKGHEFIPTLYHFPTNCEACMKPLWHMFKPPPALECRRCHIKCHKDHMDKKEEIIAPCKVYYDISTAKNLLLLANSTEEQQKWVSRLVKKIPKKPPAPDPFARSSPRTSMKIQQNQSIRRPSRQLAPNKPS
Aurora kinase A, sequence (O14965 whole entry): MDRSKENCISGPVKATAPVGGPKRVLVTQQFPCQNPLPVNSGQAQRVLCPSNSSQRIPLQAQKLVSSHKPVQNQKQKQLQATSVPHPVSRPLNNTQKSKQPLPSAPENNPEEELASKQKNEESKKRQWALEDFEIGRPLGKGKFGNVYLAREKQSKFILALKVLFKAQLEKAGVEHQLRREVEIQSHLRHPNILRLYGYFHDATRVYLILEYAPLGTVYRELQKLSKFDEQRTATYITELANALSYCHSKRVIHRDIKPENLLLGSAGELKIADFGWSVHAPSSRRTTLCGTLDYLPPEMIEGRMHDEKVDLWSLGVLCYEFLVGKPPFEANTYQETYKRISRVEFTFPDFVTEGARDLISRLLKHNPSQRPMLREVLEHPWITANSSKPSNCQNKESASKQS
Hepatocyte growth factor receptor, sequence (P08581 whole entry): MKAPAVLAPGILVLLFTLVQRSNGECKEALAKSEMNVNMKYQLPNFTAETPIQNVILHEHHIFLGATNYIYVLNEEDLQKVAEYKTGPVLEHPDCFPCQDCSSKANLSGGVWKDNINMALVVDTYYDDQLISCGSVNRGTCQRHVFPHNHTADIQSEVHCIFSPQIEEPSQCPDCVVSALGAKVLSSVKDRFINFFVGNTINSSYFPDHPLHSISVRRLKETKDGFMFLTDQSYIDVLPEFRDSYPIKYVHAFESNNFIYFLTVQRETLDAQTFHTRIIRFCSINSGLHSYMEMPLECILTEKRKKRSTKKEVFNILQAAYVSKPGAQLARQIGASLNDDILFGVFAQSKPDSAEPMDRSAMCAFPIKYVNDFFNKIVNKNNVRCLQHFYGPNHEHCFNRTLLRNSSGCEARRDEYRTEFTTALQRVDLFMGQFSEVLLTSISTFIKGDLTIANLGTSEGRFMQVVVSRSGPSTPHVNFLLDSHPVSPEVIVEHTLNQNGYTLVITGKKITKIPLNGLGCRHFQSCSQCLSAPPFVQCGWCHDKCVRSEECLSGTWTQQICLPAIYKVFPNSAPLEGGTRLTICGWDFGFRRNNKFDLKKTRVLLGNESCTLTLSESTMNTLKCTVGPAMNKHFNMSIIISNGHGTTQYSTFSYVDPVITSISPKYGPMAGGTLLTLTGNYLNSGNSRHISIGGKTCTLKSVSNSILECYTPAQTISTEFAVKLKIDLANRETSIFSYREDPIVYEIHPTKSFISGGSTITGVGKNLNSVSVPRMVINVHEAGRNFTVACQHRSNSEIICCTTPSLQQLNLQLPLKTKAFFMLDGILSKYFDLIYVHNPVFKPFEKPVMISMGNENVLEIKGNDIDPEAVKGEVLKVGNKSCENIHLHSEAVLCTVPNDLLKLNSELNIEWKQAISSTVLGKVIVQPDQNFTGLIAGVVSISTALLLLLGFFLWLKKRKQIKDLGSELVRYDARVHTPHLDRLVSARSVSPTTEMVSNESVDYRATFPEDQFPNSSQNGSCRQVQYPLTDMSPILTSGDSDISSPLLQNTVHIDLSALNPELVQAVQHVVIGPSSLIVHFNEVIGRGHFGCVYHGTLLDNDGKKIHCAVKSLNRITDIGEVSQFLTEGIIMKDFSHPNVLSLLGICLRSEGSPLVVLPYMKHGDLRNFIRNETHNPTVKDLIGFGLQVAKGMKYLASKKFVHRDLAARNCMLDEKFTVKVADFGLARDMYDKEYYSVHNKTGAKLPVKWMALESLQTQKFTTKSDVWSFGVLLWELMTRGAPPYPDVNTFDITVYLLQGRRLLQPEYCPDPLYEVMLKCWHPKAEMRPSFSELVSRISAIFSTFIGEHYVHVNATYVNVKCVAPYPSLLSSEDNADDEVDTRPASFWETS

IC50 [1]: 0.032 µM | IC50 [2]: > 10 µM | IC50 [3]: > 10 µM | Tmax [4]: 1 h | IC50 [5]: 1.1 µM | Cmax [6]: 1.63 nmol/g | IC50 [8]: > 10 µM | half-life [9]: 6.7 h | IC50 [10]: > 10 µM | IC50 [11]: > 10 µM | IC50 [12]: > 10 µM | IC50 [13]: > 10 µM | Drug uptake [18]: 0.3 nmol/g
SMILES: CCN1CCN(c2ccc(Nc3cc(N(C)C(=O)Nc4c(Cl)c(OC)cc(OC)c4Cl)ncn3)cc2)CC1.O=P(O)(O)O [INFIGRATINIB PHOSPHATE]
inhibition [7]: inactive | Activity [14]: Non-toxic | Activity [15]: Non-toxic | inhibition [16]: inactive | Activity [17]: Active
